In publication PMC4437839 (Chemical research in toxicology, 2015):
“Also recorded” adds a separate entry of the source.

Key:
2′-Deoxyguanosine (dG) = test: Trapping reactive N-oxidized electrophiles of PhIP with dG; settings: 42 nmol, dG 1 mg/mL, pH 8.0, 37 °C, 1 h; total ion counts at MS3 (Fig. 3)
albumin in human plasma = albumin in human plasma (Homo sapiens, UniProt P02768); settings: for level of LQQC*[SOPhIP]PF formed, comparison between the three metabolites: albumin in human plasma or commercial human albumin, p=0.231, one-way ANOVA; for LQQC*[SO2PhIP]PFEDHVK levels, N-acetoxy-PhIP versus HONH-PhIP: human plasma, p>0.05, t-test
Chain of albumin in human plasma (P02768 25-609): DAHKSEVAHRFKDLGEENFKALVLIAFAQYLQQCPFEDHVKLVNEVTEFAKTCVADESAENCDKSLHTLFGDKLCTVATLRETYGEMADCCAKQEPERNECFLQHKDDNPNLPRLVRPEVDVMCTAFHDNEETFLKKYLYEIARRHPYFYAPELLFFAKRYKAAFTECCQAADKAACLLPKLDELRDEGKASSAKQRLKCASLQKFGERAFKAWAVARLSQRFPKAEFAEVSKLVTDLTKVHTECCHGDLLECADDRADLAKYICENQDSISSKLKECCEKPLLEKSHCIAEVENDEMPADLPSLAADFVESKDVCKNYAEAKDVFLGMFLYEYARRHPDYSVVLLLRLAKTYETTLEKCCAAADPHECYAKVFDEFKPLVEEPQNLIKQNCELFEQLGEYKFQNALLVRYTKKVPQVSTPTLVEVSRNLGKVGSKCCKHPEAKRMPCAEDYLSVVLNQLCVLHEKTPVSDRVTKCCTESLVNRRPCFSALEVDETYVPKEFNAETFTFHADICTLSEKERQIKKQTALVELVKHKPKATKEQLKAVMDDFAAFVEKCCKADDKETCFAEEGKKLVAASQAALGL

NAT1 = settings: cited from earlier work
NAT2 = settings: cited from earlier work
SULT1A1 = settings: cited from earlier work
[1] = target: albumin in human hepatocytes culture (Homo sapiens, UniProt P02768); test: Albumin PhIP adducts and Cys34SO3H in human hepatocytes; type: cell-based
Chain of albumin in human hepatocytes culture (P02768 25-609): as above
Outline: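 Primary human hepatocytes (two-step collagenase perfusion) seeded at 3×10^6 viable cells/19.5-cm2 dish in Williams' medium with βME-pre-reduced human albumin (1 g/L) replacing FCS; exposed 24 h to PhIP or 1:1 PhIP:[2H5]-PhIP (50 µM). Medium albumin ethyl acetate-extracted, ethanol-precipitated, kit-isolated, desalted; trypsin/chymotrypsin digested (37 °C, 20 h); C18 SPE; mass-tag data-dependent, then targeted UPLC-ESI/MS2.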

Hb = settings: humans, radiolabelled 14C-PhIP; cited from earlier work
albumin = settings: humans; cited from earlier work
[2] = N-sulfooxy-PhIP modified albumin, unpublished observations

## CC(=O)ONc1nc2ncc(-c3ccccc3)cc2n1C [N-acetoxy-PhIP, N-(acetyloxy)-2-amino-1-methyl-6-phenylimidazo[4,5-b]pyridine, reference compound]
2′-Deoxyguanosine (dG)
  relative amount of dG-C8-PhIP formation: greatest amount
Albumin in human plasma
  level of LQQC*[SOPhIP]PF formed, comparison between the three metabolites: no statistically significant difference
  LQQC*[SO2PhIP]PFEDHVK levels, N-acetoxy-PhIP versus HONH-PhIP: no significant difference

## Cn1c(NOS(=O)(=O)O)nc2ncc(-c3ccccc3)cc21 [N-sulfooxy-PhIP, N-sulfooxy-2-amino-1-methyl-6-phenylimidazo[4,5-b]pyridine]
2′-Deoxyguanosine (dG)
  relative amount of dG-C8-PhIP formation: lower level
Albumin in human plasma; 3-enzyme digest, ion counts (Fig. 7)
  level of W[PhIP] adduct relative to signal of C[SO2PhIP]: about half
Albumin in human plasma; [2]
  ion counts of H[PhIP], fold lower than counts of W[PhIP]: 5 folder
  ion counts of H[PhIP], fold lower than ion counts of C[SO2PhIP]: 10 fold
Albumin in human plasma
  level of LQQC*[SOPhIP]PF formed, comparison between the three metabolites: no statistically significant difference
Albumin in human plasma; pronase E/leucine aminopeptidase/prolidase digest, ion counts (Fig. 7B)
  level of Trp[PhIP] relative to N-acetoxy-PhIP or HONH-PhIP treated human plasma: 3 x

## Cn1c(NO)nc2ncc(-c3ccccc3)cc21 [HONH-PhIP, 2-hydroxyamino-1-methyl-6-phenylimidazo[4,5-b]pyridine]
2′-Deoxyguanosine (dG)
  relative amount of dG-C8-PhIP formation: lastly
Albumin in human plasma
  level of LQQC*[SOPhIP]PF formed, comparison between the three metabolites: no statistically significant difference
  LQQC*[SO2PhIP]PFEDHVK levels, N-acetoxy-PhIP versus HONH-PhIP: no significant difference
NAT1
  bioactivation by NAT1: poorly bioactivated
NAT2
  bioactivation by NAT2: poorly bioactivated
SULT1A1
  bioactivation by SULT1A1: highly effective

## Cn1c(N)nc2ncc(-c3ccccc3)cc21 [PhIP, 2-amino-1-methyl-6-phenylimidazo[4,5-b]pyridine]
[1]; PhIP 50 µM, 24 h (Figs. 8A, 8B)
  PhIP and 5-HO-PhIP in the proteolytic digests of albumin: detected
[1]; PhIP 50 µM, tryptic/chymotryptic digest (Fig. 9)
  Y*[desaminoPhIP]TK (Tyr411) and LQQC*[desaminoPhIP]PF (Cys34) adducts: both adducts were identified
[1]; PhIP or PhIP:[2H5]-PhIP 50 µM, 24 h, data-dependent and targeted MS2
  albumin-PhIP peptide adducts at Cys34 or Trp214: failed to detect; also recorded: below the limit of detection
[1]; albumin isolated from hepatocytes, targeted MS2
  LQQC*[SO2PhIP]PFEDHVK after m-CPBA oxidation of albumin: failed to detect; also recorded: not detected
Hb
  PhIP binding to Hb: very low
albumin
  binding of PhIP to albumin: up to several percent of the ingested dose
